CaV13 FRET inh: Disruptors of the CACNA1D IQ motif to Ca2+-dependent inactivation inhibitor domain association, primary screening, Förster resonance energy transfer in intact living …; 340,000 compounds, 0.098% hits; HEK cells, CFP/YFP FRET ICDI-IQ, plate reader, 10 min; percent FRET-ratio fall versus neutral wells; inhibition, % at 12.3 µM;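 active = mean replicate inhibition of at least 30% and at least 1% of replicates passing that level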;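 note: 0% = median of the neutral control wells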
RanGTP-Imp inh: inhibitors of RanGTP-importin-beta interaction, primary screen, biochemical, FRET, CFP-Ran, YFP-importin-beta, homogeneous | Ran GTPase (GTP-bound) - importin-beta complex | cell-free CFP-Ran/YFP-importin-beta FRET ratio | inhibition, % (test concentration not listed) | 300,000 compounds, 1.1% hits;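 active = more than half of the replicate wells show a fall in the fluorescence ratio signal beyond about 16%, limit read from the data, passing the limit was not always enough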;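 note: 0% = DMSO wells and 100% = Ran loaded with GDP instead of GTP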
Runt-CBFb FRET: inhibitors of RUNX1 Runt–CBFb binding, primary screen, biochemical, FRET, Cerulean-Runt, Venus-CBFb, uHTS. Runt-related transcription factor 1 (Homo sapiens) + Core-binding factor subunit beta …. Cerulean-Runt/Venus-CBFb FRET ratio 530/480, 1 h. inhibition, % at 20 µM. 220,000 compounds, 0.46% hits;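 active = inhibition over about 50% at 20 µM in the single-dose screen, limit read from the data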;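 note: 0% = DMSO wells and 100% = excess unlabeled CBFb competitor control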
Target sequence (Q01196 whole entry, looked up): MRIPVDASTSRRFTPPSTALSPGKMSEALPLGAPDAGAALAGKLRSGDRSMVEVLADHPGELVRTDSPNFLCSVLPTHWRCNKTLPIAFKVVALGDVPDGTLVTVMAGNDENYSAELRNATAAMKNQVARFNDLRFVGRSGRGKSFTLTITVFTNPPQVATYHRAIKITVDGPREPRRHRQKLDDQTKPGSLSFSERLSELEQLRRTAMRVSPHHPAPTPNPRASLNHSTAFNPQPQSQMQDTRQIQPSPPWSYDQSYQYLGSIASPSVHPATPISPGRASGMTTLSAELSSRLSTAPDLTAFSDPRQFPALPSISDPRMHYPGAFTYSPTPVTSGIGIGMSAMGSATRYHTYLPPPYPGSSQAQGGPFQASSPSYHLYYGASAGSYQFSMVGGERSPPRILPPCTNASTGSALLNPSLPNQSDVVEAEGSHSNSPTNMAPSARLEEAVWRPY
Target sequence (Q13951 whole entry, looked up): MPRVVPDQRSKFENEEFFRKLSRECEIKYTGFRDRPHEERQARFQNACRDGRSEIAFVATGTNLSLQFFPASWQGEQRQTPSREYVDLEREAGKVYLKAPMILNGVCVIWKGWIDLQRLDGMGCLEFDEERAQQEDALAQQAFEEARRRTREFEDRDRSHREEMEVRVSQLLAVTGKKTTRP
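test system = Cerulean-tagged RUNX1 Runt domain (FRET donor) fusion protein | reagent = Venus-CBFb binding partner, 100 nM | incubation = protein complex preformed 1 h, compound exposure 1 h, room temperature, dark | detection = FRET fluorescence | read-out basis = loss of energy transfer signal | controls = 5 µM unlabeled CBFb as full-inhibition high control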
Runt-SMMHC FRET: inhibitors of RUNX1 Runt–CBFb-SMMHC binding, primary screen, biochemical, FRET, Cerulean-Runt, Venus-CBFb-SMMHC, uHTS; AID 1434, 2008; 220,000 compounds, 0.74% hits; Runt-related transcription factor 1 (Homo sapiens) + Core-binding factor subunit beta …; inhibition, % at 20 µM; Cerulean-Runt/Venus-CBFb-SMMHC FRET ratio 530/480, 1 h;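 active = mean inhibition across duplicate retests at 20 µM reaching about 50%, limit read from the data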;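 note: 0% = DMSO wells and 100% = wells with excess untagged CBFb-SMMHC; inhibitors lower the FRET ratio by blocking Runt binding to CBFb-SMMHC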
An asterisk follows results filed as active. This is a sample that favours compounds with a hit; in the whole collection about 1.2% have one here.

Cc1ccc(CNC(=O)CCC(=O)n2ncc3cc(C)ccc32)cc1 was read as CaV13 FRET inh -4.7 and RanGTP-Imp inh 4.4.
COc1ccc(N2C3=C(C(=O)CC(C)(C)C3)C(c3cnn(C)c3)C3=C2CC(C)(C)CC3=O)cc1 was read as CaV13 FRET inh -5.8, RanGTP-Imp inh 57.0*, Runt-CBFb FRET 106.8* and Runt-SMMHC FRET 82.5*.
For CCN(CC)c1ccc(C(=O)Nc2ccccc2)cc1[N+](=O)[O-] the results were CaV13 FRET inh -2.8, RanGTP-Imp inh -0.8, Runt-CBFb FRET -2.7 and Runt-SMMHC FRET -0.8.
`CCN(Cc1ccncc1)C(=O)c1cccc(S(=O)(=O)N2CCCCC2)c1` gave CaV13 FRET inh -6.9.
For CN(C)c1ccc(-c2ccc3c(=O)c4ccccc4n(C)c3c2)cn1 the results were CaV13 FRET inh -21.4 and RanGTP-Imp inh 18.8*.
`Cc1ccc(-c2nc3sc(C(N)=O)c(N)c3c3c2CCCC3)cc1` gave CaV13 FRET inh -7.5, RanGTP-Imp inh -5.0, Runt-CBFb FRET 0.6 and Runt-SMMHC FRET 14.2.
Cc1cccn2c(=O)c3cc(C(=O)NCC4CCCO4)c(=N)n(C4CCCCC4)c3nc12 (centres undefined) was read as CaV13 FRET inh 12.3 and RanGTP-Imp inh active.
Screening O=C(O)c1cccc(-c2ccc(/C=N/Nc3ccc([N+](=O)[O-])cc3)o2)c1 returned CaV13 FRET inh -25.8, RanGTP-Imp inh -94.2, Runt-CBFb FRET -59.4 and Runt-SMMHC FRET -144.2.
COC(CNC(=O)C(=O)Nc1cc2c3c(c1)CCN3C(=O)CC2)OC was read as CaV13 FRET inh -3.5 and RanGTP-Imp inh 2.4.
Fc1ccc(C2CC(c3cccs3)=NN2c2ccccc2)cc1 (centres undefined) was read as CaV13 FRET inh -6.0, RanGTP-Imp inh 0.8, Runt-CBFb FRET 25.0 and Runt-SMMHC FRET 78.7*.
For N#Cc1ccc(Oc2cccc3cccnc23)c([N+](=O)[O-])c1 the results were CaV13 FRET inh -2.7 and RanGTP-Imp inh 34.8*.
Screening CC(=O)c1ccc(-n2c(-c3cc(-c4ccco4)[nH]n3)n[nH]c2=S)cc1 returned RanGTP-Imp inh -0.9, Runt-CBFb FRET 17.9 and Runt-SMMHC FRET 12.4.
`COC(=O)C1=CN(Cc2ccc(OC)cc2)C=C(C(=O)OC)C1c1cc(OC)c(OC)c(OC)c1` gave RanGTP-Imp inh 12.6.
For Cc1[nH]c2ccccc2c1/C=C/c1nc2ccccc2c(=O)n1-c1ccc([N+](=O)[O-])cc1 the results were CaV13 FRET inh -3.3, RanGTP-Imp inh 38.4*, Runt-CBFb FRET -41.1 and Runt-SMMHC FRET -127.8.
`COc1cc(/C=N/NC(=O)c2sc3nc(C)cc(C)c3c2N)ccc1O` gave CaV13 FRET inh -15.7, RanGTP-Imp inh inconclusive, Runt-CBFb FRET 20.0 and Runt-SMMHC FRET 31.6.
Screening CC(=O)N(C1=C(Cl)C(=O)c2ccccc2C1=O)C1CCCCC1 returned CaV13 FRET inh 15.6, RanGTP-Imp inh 4.0, Runt-CBFb FRET 33.1 and Runt-SMMHC FRET 69.9*.
`CC(=O)c1sc2nc(-c3ccc(C)cc3)c3c(c2c1N)CCCC3` gave CaV13 FRET inh -5.2, RanGTP-Imp inh 66.4*, Runt-CBFb FRET 3.0 and Runt-SMMHC FRET 10.3.
Screening O=c1cc(N2CCc3ccccc32)[nH]c(=O)n1-c1ccccc1 returned RanGTP-Imp inh 8.3, Runt-CBFb FRET 1.8 and Runt-SMMHC FRET 4.1.
Screening O=C(Cc1ccc(F)cc1)Nc1nnc(SCC(=O)NC2CCCC2)s1 returned CaV13 FRET inh -2.1, RanGTP-Imp inh 26.8*, Runt-CBFb FRET 0.1 and Runt-SMMHC FRET -0.6.
`CCn1c(C)c(C(C)=O)c(N2CCN(C(c3ccccc3)c3ccccc3)CC2)nc1=S` gave CaV13 FRET inh 3.1, RanGTP-Imp inh 57.3*, Runt-CBFb FRET 18.0 and Runt-SMMHC FRET 23.4.
COC(=O)C1Sc2[nH]c(=O)sc2C2c3ccccc3OC(=O)C12 (centres undefined) was read as CaV13 FRET inh -5.5, RanGTP-Imp inh 60.5*, Runt-CBFb FRET 16.8 and Runt-SMMHC FRET -4.3.
Screening CCN(CC)c1nc2ccccc2nc1C(C#N)C(=O)NCCCOC (centres undefined) returned CaV13 FRET inh -4.8, Runt-CBFb FRET 67.0* and Runt-SMMHC FRET 61.3*.
`CC(=O)N(c1ccccc1C)C1CCCC1` gave CaV13 FRET inh -5.3, RanGTP-Imp inh 3.4, Runt-CBFb FRET -1.0 and Runt-SMMHC FRET 0.7.
Screening CC(C)(Cc1ccccc1)/[N+]([O-])=C\c1ccc(C(F)(F)F)cc1 returned CaV13 FRET inh -11.0 and RanGTP-Imp inh 4.4.
`N#CC1=C(N)Oc2cc(N)ccc2C1c1ccccc1F` (centres undefined) gave CaV13 FRET inh -0.8 and RanGTP-Imp inh 120.8*.
Cc1cc(OCC(=O)Nc2ccc(S(=O)(=O)NC3=NCCCCC3)cc2)c(C(C)C)cc1Cl was read as CaV13 FRET inh -3.1, RanGTP-Imp inh -6.0, Runt-CBFb FRET -7.8 and Runt-SMMHC FRET -5.7.
`CCOc1ccc(NC(=O)CN2C(=O)S/C(=C/c3cccn3C)C2=O)cc1` gave CaV13 FRET inh -10.0, RanGTP-Imp inh 16.4*, Runt-CBFb FRET -11.7 and Runt-SMMHC FRET -46.7.
O=C(NCc1ccco1)c1cnn2c(C(F)(F)F)cc(-c3cccs3)nc12 was read as CaV13 FRET inh -3.2, RanGTP-Imp inh inconclusive, Runt-CBFb FRET 36.0 and Runt-SMMHC FRET 52.1*.
For COC(=O)[C@@H]1CC[C@H](C)[C@@H](c2ccc(C)cc2)N1C(=O)c1ccc(/C=N/O[C@@H](C)c2cn([C@H](CO)Cc3ccccc3)nn2)cc1 the results were RanGTP-Imp inh -5.2, Runt-CBFb FRET -7.6 and Runt-SMMHC FRET -6.1.
For Cc1ccc(NS(=O)(=O)c2ccc3c(c2)CC(=O)N3)cc1C the results were CaV13 FRET inh -7.0 and RanGTP-Imp inh -1.4.
Screening CC(=O)c1sc2ccccc2c1OC(=O)c1ccco1 returned RanGTP-Imp inh 37.5*, Runt-CBFb FRET 13.1 and Runt-SMMHC FRET 36.7.
`O=C1CCc2cc(S(=O)(=O)Nc3ccc(F)cc3)cc3c2N1CC3` gave CaV13 FRET inh -6.9 and RanGTP-Imp inh -2.0.
Screening CCN1CCc2c(C#N)c(N3CCCCC3)nc(NCc3ccccc3)c2C1 returned CaV13 FRET inh -4.2, RanGTP-Imp inh 1.1, Runt-CBFb FRET 17.4 and Runt-SMMHC FRET 23.1.
`Cc1cccc(C)c1-n1nnnc1C(c1cccs1)N1CCN(C/C=C/c2ccccc2)CC1` (centres undefined) gave CaV13 FRET inh -3.7.
